According to ChEMBL document CHEMBL4368914, “Tricyclic Indazoles-A Novel Class of Selective Estrogen Receptor Degrader Antagonists” (J Med Chem, 2019):

Tests used:
[1] = Fraction unbound in 10% human plasma by equilibrium dialysis; format: ADME, cell-free; conditions: 10% plasma
Method in brief: (§1)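 Equilibrium dialysis from DMSO stock in 10% plasma, either Alderley Park Han Wistar rat plasma or human plasma.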

Estrogen receptor [2] = biological target: T1, Estrogen receptor (Homo sapiens, UniProt P03372); assay: Antagonist activity at ERalpha in human MCF7 cells assessed as inhibition of estradiol-driven PR response by microplate cytometry; format: cell-based
T1 sequence (P03372 whole entry): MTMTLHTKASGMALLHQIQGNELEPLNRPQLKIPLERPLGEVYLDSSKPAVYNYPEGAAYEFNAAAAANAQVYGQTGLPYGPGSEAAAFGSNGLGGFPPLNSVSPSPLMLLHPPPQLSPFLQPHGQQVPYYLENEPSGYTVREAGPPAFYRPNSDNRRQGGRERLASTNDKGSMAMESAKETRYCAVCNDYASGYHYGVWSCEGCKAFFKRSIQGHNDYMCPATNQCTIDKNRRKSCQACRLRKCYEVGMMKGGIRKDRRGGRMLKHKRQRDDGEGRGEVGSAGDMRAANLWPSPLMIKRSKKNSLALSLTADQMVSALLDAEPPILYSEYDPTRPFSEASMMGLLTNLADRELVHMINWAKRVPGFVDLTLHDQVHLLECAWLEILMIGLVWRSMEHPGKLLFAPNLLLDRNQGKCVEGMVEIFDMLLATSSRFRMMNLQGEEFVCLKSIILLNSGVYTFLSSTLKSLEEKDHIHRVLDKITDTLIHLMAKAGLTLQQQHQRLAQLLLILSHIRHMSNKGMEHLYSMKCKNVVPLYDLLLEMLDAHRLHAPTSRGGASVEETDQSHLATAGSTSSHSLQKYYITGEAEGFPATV

[3] = Fraction unbound in Alderley Park Han Wistar rat plasma by equilibrium dialysis; format: ADME, cell-free; method in brief: as §1
[4] = Fraction unbound in mouse plasma by equilibrium dialysis; format: ADME, cell-free
[5] = biological target: T2, Estrogen receptor (Homo sapiens) (UniProt P03372); assay: Antagonist activity at ERalpha in human MCF7 cells assessed as inhibition of estradiol-driven cell growth measured after overnight incubation by SYTOX green-based assay
T2 sequence (whole entry): T1 sequence (P03372 whole entry)
Method in brief: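 MCF-7 cells grown at 37 °C, 5% CO₂, humidified, in phenol red-free RPMI1640 with 5% charcoal-stripped FCS and 2 mmol/L glutamine. Compounds held as 10 mmol/L DMSO stocks under nitrogen. Proliferation read in the presence of 0.1 nM estradiol.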

Estrogen receptor [6] = biological target: T1, Estrogen receptor; assay: Binding affinity to recombinant human GST-tagged ERalpha LBD expressed in baculovirus-infected insect cells by lantha screen assay
[7] = Intrinsic clearance in human hepatocytes assessed per million cells; format: ADME, cell-based, Hepatocyte; conditions: read-out: CLH
Method in brief: (§2)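 Rate of metabolism (µl/min/10⁶ cells) measured from DMSO stock in isolated hepatocytes diluted to 1x10⁶ cells/mL.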

[8] = Efflux ratio of apparent permeability in human Caco2 cells at 10 uM; format: ADME, cell-based; conditions: Caco-2
Method in brief: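 Compound at 10 μM incubated on cultured Caco-2 or MDCK cells. Permeability was measured apical-to-basolateral and basolateral-to-apical, and efflux ratio was taken as (B to A)/(A to B).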

Estrogen receptor [9] = biological target: T1, Estrogen receptor; assay: Induction of ERalpha degradation in human MCF7 cells assessed as reduction in ERalpha protein expression after 5 hrs by formaldehyde-staining based assay; format: cell-based
Estrogen receptor [10] = biological target: T1, Estrogen receptor; assay: Induction of ERalpha degradation in human MCF7 cells after 18 to 24 hrs by in multiplexed cell assay; format: cell-based
Method in brief: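 MCF-7 cells were kept at 37 °C, 5% CO₂ in phenol red-free RPMI1640 with 5% charcoal-stripped FCS and 2 mmol/L glutamine. Compounds came from 10 mmol/L DMSO stocks.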

Cytochrome P450 2C19 = Cytochrome P450 2C19 (Homo sapiens, UniProt P33261); assay: Inhibition of CYP2C19 in human liver microsomes; format: ADME
Chain of Cytochrome P450 2C19 (P33261 whole entry, canonical isoform): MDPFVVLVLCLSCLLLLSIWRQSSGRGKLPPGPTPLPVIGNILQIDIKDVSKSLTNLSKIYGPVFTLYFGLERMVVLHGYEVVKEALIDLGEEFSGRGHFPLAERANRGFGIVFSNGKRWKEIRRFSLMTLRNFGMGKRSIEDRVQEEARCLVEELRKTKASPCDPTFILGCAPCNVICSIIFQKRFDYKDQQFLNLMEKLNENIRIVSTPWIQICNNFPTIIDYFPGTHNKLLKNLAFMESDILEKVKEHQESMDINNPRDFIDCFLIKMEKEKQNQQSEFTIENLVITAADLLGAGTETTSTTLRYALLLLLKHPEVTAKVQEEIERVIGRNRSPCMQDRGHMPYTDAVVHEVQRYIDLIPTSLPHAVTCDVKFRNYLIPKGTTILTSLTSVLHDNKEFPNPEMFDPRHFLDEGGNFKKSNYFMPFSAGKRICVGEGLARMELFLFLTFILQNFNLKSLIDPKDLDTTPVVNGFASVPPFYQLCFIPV
Method in brief: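 High-throughput human liver microsome assay across a panel of five CYP isoforms, giving IC50.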

[11] = AUC in dog at 1 mg/kg, po; format: ADME, organism-based, Canis lupus familiaris; conditions: in vivo
Method in brief: (§3)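 Single IV dose of 0.5 mg/kg and oral dose of 1 mg/kg in rat and dog. Both routes were formulated in 5% DMSO:95% hydroxypropyl β-cyclodextrin (30% w/v), at 1 mL/kg IV and 4 mL/kg PO.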

[12] = Toxicity in SCID CB17 mouse xenografted with human MCF7 cells at 20 mg/kg, po administered once daily and measured on day 20 of dosing; conditions: in vivo, 20 d
[13] = Clearance in rat at 0.5 mg/kg, iv or 1 mg/kg, po; format: ADME, organism-based; conditions: in vivo; method in brief: as §3
[14] = Volume of distribution at steady state in dog at 0.5 mg/kg, iv or 1 mg/kg, po; format: ADME, organism-based, Canis lupus familiaris; conditions: in vivo, read-out: Vdss; method in brief: as §3
Mus musculus [15] = assay: In vivo antagonist activity at ERalpha in tumor of human MCF7 cells xenografted in po dosed SCID CB17 mouse assessed as reduction in PR levels administered once daily for 3 days measured after 24 hrs post last dose by Western blot analysis; format: functional, organism-based
Method in brief: (§4)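 Male SCID mice carried a 0.5 mg/21 day s.c. estrogen pellet, with 5x10^6 MCF-7 cells implanted s.c. in the hind flank 24 h later. Groups of 5 were randomised at 0.5–0.8 cm³ and gavaged once daily for 3 d in PEG400/Captisol/water vehicle at 10 ml/kg. Tumours were taken 24 h post-dose, and PR was read by Western blot normalized to vinculin.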

[16] = Stability in pH 1 deuterated buffer assessed as compound remaining after 8 days by 1H NMR spectroscopy; format: physicochemical; conditions: pH 4 deuterated buffer, in the assay text read “pH 4” for “pH 1”, read-out: Stability
Method in brief: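 Compound diluted from a 25 mM DMSO-d6 stock to a final 1 mM in each deuterated buffer. Followed by ¹H NMR (500 MHz, water suppression, 64 scans) and LC-MS at 0, 24, 72 and 192 h (8 days).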

Mus musculus [17] = assay: In vivo antagonist activity at ERalpha in tumor of human MCF7 cells xenografted in SCID CB17 mouse assessed as reduction in normalized PR levels at 5 mg/kg, po administered once daily for 3 days measured after 24 hrs post last dose by Western blot analysis relative to control; format: functional; set-up: scale not given: the % may be the effect or the level left; method in brief: as §4
[18] = Lipophilicity, log D of the compound at pH 7.4 by shake flask method; format: physicochemical; conditions: buffer
Method in brief: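 Shake-flask measurement of logD at pH 7.4.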

MCF7 = assay: Antitumor activity against human MCF7 cells xenografted in SCID CB17 mouse assessed as tumor growth inhibition at 20 mg/kg, po administered once daily and measured on day 20 of dosing relative to control; conditions: read-out: TGI
[19] = AUC in rat at 1 mg/kg, po; format: ADME, organism-based; conditions: in vivo, read-out: AUC; method in brief: as §3
Estrogen receptor [20] = biological target: T1, Estrogen receptor; assay: Agonist activity at ERalpha in human MCF7 cells assessed as effect on PR protein expression after 5 hrs by formaldehyde-staining based assay; format: cell-based
[21] = biological target: T2, Estrogen receptor (Homo sapiens); assay: Induction of ERalpha degradation in human MCF7 cells after 24 hrs by Western blot analysis; format: cell-based
Method in brief: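 MCF-7 cells in phenol red-free RPMI1640 with 5% charcoal-stripped FCS and 2 mmol/L glutamine (37 °C, 5% CO₂) exposed to a range of concentrations for 24 h. Total protein extracted and immunoblotted with anti-ER (SP1) and GAPDH antibodies diluted in 5% milk-PBS-Tween. Detection by enhanced chemiluminescent HRP substrate and imager.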

[22] = Intrinsic clearance in dog hepatocytes assessed per million cells; format: ADME, cell-based, Canis lupus familiaris, Hepatocyte; conditions: read-out: CLH; method in brief: as §2

fraction unbound [1]: 0.0058
IC50 (Estrogen receptor [2]): 1 nM
fraction unbound [3]: 0.0083
fraction unbound [4]: 0.0095
IC50 (Estrogen receptor [6]): 0.316 nM
hepatocyte CLint [7]: 17 µL/min/1e6 cells
efflux ratio at 10 µM [8]: 1.4
IC50 (Estrogen receptor [9]): 0.251 nM
IC50 (Estrogen receptor [10]): 0.251 nM
IC50 (Cytochrome P450 2C19): > 30000 nM
AUC [11]: 3.2 µM·h
clearance [13]: 23 mL/min/kg
Vd [14]: 0.58 L/kg
remaining at 192 h [16]: 58%
logD [18]: 2.6
AUC [19]: 0.83 µM·h
IC50 (Estrogen receptor [20]): > 3160 nM
Activity [21]: Dose-dependent effect
hepatocyte CLint [22]: 17 µL/min/1e6 cells
SMILES: C[C@@H]1Cc2c(ccc3[nH]ncc23)[C@@H](c2c(F)cc(/C=C/C(=O)O)cc2F)N1CC(C)(C)F
Activity [5]: Dose-dependent effect
Activity [12]: Non-Toxic
Activity (Mus musculus [15]): Dose-dependent effect
Activity (Mus musculus [17]): 74%
inhibition in vivo at 20 mg/kg (MCF7): 80%
